Data published in ChEMBL document CHEMBL3045292, “Synthesis and herbicidal activity of 2-(7-fluoro-3-oxo- 3,4-dihydro-2H-benzo[b][1,4]oxazin-6-yl)isoindoline-1,3-diones” (J Agric Food Chem, 2005).

How the values were obtained:
Amaranthus blitum [1] = assay: Herbicidal activity against Amaranthus blitum assessed as weed growth inhibition at 75 g/ha pre-emergence treatment […]; assay type: functional; conditions: read-out: GI
Summary of the method: (§1)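 Pot-grown plants in the greenhouse, in clay soil (pH 6.5, 1.6% organic matter, 37.3% clay, CEC 12.1 cmol/kg). Compound was made up as a 100 g/L emulsified concentrate (DMF, Tween-80), diluted in water and sprayed at 75 g ai/ha. Pre-emergence spraying was 24 h after sowing; post-emergence at two-leaf (dicots) or one-leaf (monocots) stage. Untreated and DMF controls. Percent growth inhibition scored visually 15 days post-treatment.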

Chenopodium album [2] = assay: Herbicidal activity against fat hen Chenopodium album assessed as weed growth inhibition at 75 g/ha pre-emergence treatment […]; assay type: functional; conditions: read-out: GI; summary of the method: as §1
Amaranthus blitum [3] = assay: Herbicidal activity against Amaranthus blitum assessed as weed growth inhibition at 75 g/ha post-emergence treatment […]; assay type: functional; conditions: read-out: GI; summary of the method: as §1
Echinochloa crus-galli [4] = assay: Herbicidal activity against Echinochloa crus-galli (barnyard grass) (barnyard grass) assessed as weed growth inhibition at 75 g/ha pre-emergence treatment […]; assay type: functional; conditions: read-out: GI; summary of the method: as §1
Abutilon theophrasti [5] = assay: Herbicidal activity against Abutilon theophrasti (velvetleaf) assessed as weed growth inhibition at post-emergence treatment […]; assay type: functional, organism-based; summary of the method: as §1
Abutilon theophrasti [6] = assay: Herbicidal activity against Abutilon theophrasti (velvetleaf) assessed as weed growth inhibition at 75 g/ha pre-emergence treatment […]; assay type: functional; conditions: read-out: GI; summary of the method: as §1
Digitaria sanguinalis [7] = assay: Herbicidal activity against crabgrass Digitaria sanguinalis(hairy crabgrass) assessed as weed growth inhibition at post-emergence treatment […]; assay type: functional, organism-based; summary of the method: as §1
Abutilon theophrasti [8] = assay: Herbicidal activity against Abutilon theophrasti (velvetleaf) assessed as weed growth inhibition at 75 g/ha post-emergence treatment […]; assay type: functional; conditions: read-out: GI; summary of the method: as §1
Chenopodium album [9] = assay: Herbicidal activity against fat hen Chenopodium album assessed as weed growth inhibition at 75 g/ha post-emergence treatment […]; assay type: functional; conditions: read-out: GI; summary of the method: as §1
Digitaria sanguinalis [10] = assay: Herbicidal activity against crabgrass Digitaria sanguinalis(hairy crabgrass) assessed as weed growth inhibition at 75 g/ha pre-emergence treatment […]; assay type: functional; conditions: read-out: GI; summary of the method: as §1
Setaria viridis [11] = assay: Herbicidal activity against Setaria viridis (green foxtail) assessed as weed growth inhibition at 75 g/ha pre-emergence treatment […]; assay type: functional; conditions: read-out: GI; summary of the method: as §1
Echinochloa crus-galli [12] = assay: Herbicidal activity against Echinochloa crus-galli (barnyard grass) (barnyard grass) assessed as weed growth inhibition at 75 g/ha post-emergence treatment […]; assay type: functional; conditions: read-out: GI; summary of the method: as §1
Digitaria sanguinalis [13] = assay: Herbicidal activity against crabgrass Digitaria sanguinalis(hairy crabgrass) assessed as weed growth inhibition at 75 g/ha post-emergence treatment […]; assay type: functional; conditions: read-out: GI; summary of the method: as §1
Setaria viridis [14] = assay: Herbicidal activity against Setaria viridis (green foxtail) assessed as weed growth inhibition at 75 g/ha post-emergence treatment […]; assay type: functional; conditions: read-out: GI; summary of the method: as §1

Row | SMILES | inhibition of growth at 75 g/ha (Amaranthus blitum [1]) [%] | inhibition of growth at 75 g/ha (Chenopodium album [2]) [%] | inhibition of growth at 75 g/ha (Amaranthus blitum [3]) [%] | inhibition of growth at 75 g/ha (Echinochloa crus-galli [4]) [%] | IC50 (Abutilon theophrasti [5]) [g/ha] | inhibition of growth at 75 g/ha (Abutilon theophrasti [6]) [%] | IC50 (Digitaria sanguinalis [7]) [g/ha] | inhibition of growth at 75 g/ha (Abutilon theophrasti [8]) [%] | inhibition of growth at 75 g/ha (Chenopodium album [9]) [%] | inhibition of growth at 75 g/ha (Digitaria sanguinalis [10]) [%] | inhibition of growth at 75 g/ha (Setaria viridis [11]) [%] | inhibition of growth at 75 g/ha (Echinochloa crus-galli [12]) [%] | inhibition of growth at 75 g/ha (Digitaria sanguinalis [13]) [%] | inhibition of growth at 75 g/ha (Setaria viridis [14]) [%]
1 | O=C1COc2cc(F)c(N3C(=O)c4ccccc4C3=O)cc2N1CC#CI | > 80 | > 80 | > 80 | < 50 | 3.9 | > 80 | 68 | > 80 | > 80 | > 80 | 50 | < 50 | 50 | 50
2 | N#CCN1C(=O)COc2cc(F)c(N3C(=O)c4ccccc4C3=O)cc21 | < 50 | < 50 | < 50 | < 50 | 92 | < 50 | 57 | < 50 | < 50 | < 50 | < 50 | < 50 | 50 | < 50
3 | C#CCN1C(=O)COc2cc(F)c(N3C(=O)c4ccccc4C3=O)cc21 | > 80 | > 80 | > 80 | < 50 | 7.5 | > 80 | 17 | > 80 | > 80 | > 80 | < 50 | > 80 | > 80 | > 80
